# Measured values published in ChEMBL document CHEMBL6071158, “Design, synthesis, and in vitro biological evaluation of meta-sulfonamidobenzamide-based antibacterial LpxH inhibitors” (Eur J Med Chem, 2024).
# Key:
# Escherichia coli [1] = test: Antibacterial activity against wild type Escherichia coli ATCC 25922 incubated for 16 to 20 hrs by Mueller-Hinton broth based two-fold serial dilution method; assay type: functional; conditions: time 16-20 hrs
# Escherichia coli [2] = test: Antibacterial activity against efflux pump-deficient delta tolC Escherichia coli ATCC 25922 assessed as bacterial growth inhibition incubated for 16 to 20 hrs by Mueller-Hinton broth based two-fold serial dilution method; assay type: functional; conditions: time 16-20 hrs
# Escherichia coli [3] = test: Inhibition of Escherichia coli LpXH enzyme at 100 nM by colorimetric coupled enzymatic analysis relative to control
# Procedure, shortened: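 AaLpxE-coupled assay: E. coli LpxH 0.1 nM and UDP-DAGn 20 µM (final) in 20 mM Tris-HCl pH 8.0, BSA, 0.02 % Triton X-100, 1 mM MnCl₂, 1 mM DTT, 10 % DMSO; inhibitor pre-incubated with enzyme 10 min, reaction 30 min at 37 °C, EDTA quench, then LpxE 30 min; released phosphate by malachite green at 620 nm vs phosphate standard; triplicate.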
# [4] = Hemolysis activity in human RBC cells assessed as effect on hemolysis relative to control; assay type: toxicity, cell-based, Erythrocyte; conditions: human red blood cells, read-out: Activity
# [5] = Cytotoxicity against human HepG2 cells assessed as inhibition of cells incubated for 72 hrs by fluorometric microculture analysis; assay type: toxicity, cell-based
# Procedure, shortened: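 HepG2 (mycoplasma-free, ≤20 passages, DMEM + 10 % FBS + pen/strep) seeded 4000/well, cultured overnight, then exposed 72 h at 37 °C, 5 % CO₂ to nine two-fold dilutions in duplicate, top 100 µM. Viability by fluorescein diacetate hydrolysis (0.5 µg/ml FDA, 50 min, ex 475/em 520 nm); survival index vs control; IC50 by non-linear regression of log concentration-effect curves. Bortezomib 2 µM positive control.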
# hERG (KCNH2) [6] = molecular target: T1, hERG (KCNH2) (Homo sapiens, UniProt Q12809); test: Inhibition of hERG expressed in CHO cells at 10 uM by automated patch clamp analysis relative to control; assay type: toxicity, cell-based; conditions: CHO cells that express hERG
# T1 sequence (Q12809 whole entry): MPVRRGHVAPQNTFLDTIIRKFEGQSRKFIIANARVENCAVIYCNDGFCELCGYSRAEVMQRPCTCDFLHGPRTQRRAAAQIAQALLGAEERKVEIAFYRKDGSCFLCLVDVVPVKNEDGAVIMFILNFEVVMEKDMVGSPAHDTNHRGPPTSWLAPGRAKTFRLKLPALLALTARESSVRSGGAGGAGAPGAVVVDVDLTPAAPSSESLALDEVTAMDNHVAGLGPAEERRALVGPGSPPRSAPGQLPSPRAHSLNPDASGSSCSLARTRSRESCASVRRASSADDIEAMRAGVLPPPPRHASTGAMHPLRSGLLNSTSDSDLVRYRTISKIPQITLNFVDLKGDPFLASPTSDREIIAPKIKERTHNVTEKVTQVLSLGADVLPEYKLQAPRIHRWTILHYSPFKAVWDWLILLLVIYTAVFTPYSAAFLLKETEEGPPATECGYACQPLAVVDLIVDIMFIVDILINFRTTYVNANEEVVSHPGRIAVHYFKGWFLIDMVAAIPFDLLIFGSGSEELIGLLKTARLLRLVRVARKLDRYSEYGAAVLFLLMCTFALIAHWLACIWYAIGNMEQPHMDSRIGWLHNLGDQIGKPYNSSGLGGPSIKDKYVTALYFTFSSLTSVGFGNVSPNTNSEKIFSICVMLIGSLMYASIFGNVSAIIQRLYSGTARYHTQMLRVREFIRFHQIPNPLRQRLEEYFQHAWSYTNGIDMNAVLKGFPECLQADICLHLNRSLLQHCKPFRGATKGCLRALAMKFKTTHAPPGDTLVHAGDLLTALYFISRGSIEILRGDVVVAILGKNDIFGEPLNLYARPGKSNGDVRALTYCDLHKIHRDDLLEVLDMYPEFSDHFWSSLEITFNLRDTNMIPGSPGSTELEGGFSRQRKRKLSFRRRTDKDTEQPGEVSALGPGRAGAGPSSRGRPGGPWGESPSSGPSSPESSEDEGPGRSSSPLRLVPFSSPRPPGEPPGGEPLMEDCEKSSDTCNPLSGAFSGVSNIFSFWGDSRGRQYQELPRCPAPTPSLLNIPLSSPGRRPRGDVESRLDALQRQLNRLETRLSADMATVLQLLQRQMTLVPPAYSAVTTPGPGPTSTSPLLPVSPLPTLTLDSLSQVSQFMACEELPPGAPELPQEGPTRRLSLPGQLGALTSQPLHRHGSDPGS
# Procedure, shortened: (§1)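 Stably expressing CHO-KV11.1 cells, automated whole-cell population patch clamp (10 cells) at 22 °C; vehicle baseline (0.43 % DMSO) then two cumulatively rising concentrations, 30 s exposure. Holding −80 mV, steps in 10 mV increments to 50 mV for 5 s, tail current at −50 mV (peak in first 90 ms, leak-subtracted); protocol every 150 s; triplicate, mean ± SEM.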
# hERG (KCNH2) [7] = molecular target: T1, hERG (KCNH2); test: Inhibition of hERG expressed in CHO cells at 30 uM by automated patch clamp analysis relative to control; assay type: toxicity, cell-based; conditions: CHO cells that express hERG; procedure, shortened: as §1
# Klebsiella pneumoniae [8] = test: Antibacterial activity against wild type Klebsiella pneumoniae ATCC 13883 assessed as of bacterial growth incubated for 16 to 20 hrs by Mueller-Hinton broth based two-fold serial dilution method
# Escherichia coli [9] = test: Antibacterial activity against Escherichia coli ATCC 25922 assessed as viable colonies measured after 18 to 20 hrs by Mueller-Hinton II broth assay; assay type: functional; conditions: time 18-20 hrs
# Klebsiella pneumoniae [10] = test: Antibacterial activity against Klebsiella pneumonia ATCC 13883 assessed as viable colonies measured after 18 to 20 hrs by Mueller-Hinton II broth assay; assay type: functional; conditions: time 18-20 hrs
# Escherichia coli [11] = test: Antibacterial activity against efflux-defective Escherichia coli delta tolC ATCC 25922; assay type: functional
Compound,MIC (Escherichia coli [1]),MIC (Escherichia coli [2]),inhibition (Escherichia coli [3]),hemolysis [4],IC50 at 72 h [5],inhibition at 10 µM (hERG (KCNH2) [6]),inhibition at 30 µM (hERG (KCNH2) [7]),MIC (Klebsiella pneumoniae [8]),MIC (Escherichia coli [9]),MIC (Klebsiella pneumoniae [10]),MIC (Escherichia coli [11])
CN(c1cccc(C(=O)Nc2ccc(S(=O)(=O)N3CCN(c4cc(Cl)cc(Cl)c4)CC3)cc2)c1)S(C)(=O)=O,64 µg/mL,0.125 µg/mL,,,,,,,,,
CN(c1ccccc1C(=O)Nc1ccc(S(=O)(=O)N2CCN(c3cc(Cl)cc(Cl)c3)CC2)cc1)S(C)(=O)=O,1 µg/mL,,,,,,,,,,
NC(=O)[C@H]1CC[C@H](C(F)(F)c2cc(Cl)nc(N3CCN(S(=O)(=O)c4ccc(N5C[C@@H](N)CC5=O)cc4)CC3)c2)CC1,0.3 µg/mL,,,,,,,,,,
Cc1cc(C#N)nc(N2CCN(S(=O)(=O)c3ccc(NC(=O)c4cc(CNCCCN)cc(NS(C)(=O)=O)c4)cc3)CC2)n1,8 µg/mL,0.5 µg/mL,63%,0.08%,> 100 µM,3%,9%,4 µg/mL,,,
Cc1cc(C#N)nc(N2CCN(S(=O)(=O)c3ccc(NC(=O)c4cc(NS(C)(=O)=O)nc(N5CC(CN)C5)c4)cc3)CC2)n1,8 µg/mL,0.5 µg/mL,80%,0.12%,> 100 µM,1%,0%,4 µg/mL,,,
Cc1cc(C#N)nc(N2CCN(S(=O)(=O)c3ccc(NC(=O)c4ccccc4N(C)S(C)(=O)=O)cc3)CC2)n1,2 µg/mL,≤ 0.125 µg/mL,100%,0.05%,29 µM,14%,24%,2 µg/mL,,,
Cc1cc(C#N)nc(N2CCN(S(=O)(=O)c3ccc(NC(=O)c4cc(CNC[C@H]5C[C@@H]5N)ccc4N(C)S(C)(=O)=O)cc3)CC2)n1,2 µg/mL,≤ 0.125 µg/mL,100%,0.35%,47 µM,9%,28%,0.5 µg/mL,2 µg/mL,0.5 µg/mL,
Cc1cc(C#N)nc(N2CCN(S(=O)(=O)c3ccc(NC(=O)c4cc(CN5CC(CN)C5)cc(NS(C)(=O)=O)c4)cc3)CC2)n1,16 µg/mL,0.25 µg/mL,89%,0.06%,,4%,7%,4 µg/mL,,,
CS(=O)(=O)Nc1cccc(C(=O)Nc2ccc(S(=O)(=O)N3CCN(c4cc(Cl)cc(Cl)c4)CC3)cc2)c1,4 µg/mL,0.125 µg/mL,,,,,,,,,
Cc1cc(C#N)nc(N2CCN(S(=O)(=O)c3ccc(NC(=O)c4cccc(NS(C)(=O)=O)c4)cc3)CC2)n1,4 µg/mL,0.125 µg/mL,75%,0.05%,,3%,12%,2 µg/mL,,,
Cc1cc(C#N)nc(N2CCN(S(=O)(=O)c3ccc(NC(=O)c4cc(CN5CC(CN)C5)ccc4N(C)S(C)(=O)=O)cc3)CC2)n1,2 µg/mL,≤ 0.125 µg/mL,71%,0.13%,54 µM,5%,16%,0.5 µg/mL,,,
Cc1cc(C#N)nc(N2CCN(S(=O)(=O)c3ccc(NC(=O)c4cc(CNCCCN)ccc4N(C)S(C)(=O)=O)cc3)CC2)n1,2 µg/mL,≤ 0.125 µg/mL,69%,0.06%,55 µM,4%,11%,1 µg/mL,,,
Cc1cc(C#N)nc(N2CCN(S(=O)(=O)c3ccc(NC(=O)c4cc(C=C5CNC5)cc(NS(C)(=O)=O)c4)cc3)CC2)n1,64 µg/mL,0.5 µg/mL,86%,0.17%,> 100 µM,4%,24%,16 µg/mL,,,
Cc1cc(C#N)nc(N2CCN(S(=O)(=O)c3ccc(NC(=O)c4cc(Cl)nc(NS(C)(=O)=O)c4)cc3)CC2)n1,8 µg/mL,≤ 0.125 µg/mL,54%,0.02%,> 50 µM,2%,0%,4 µg/mL,,,
Cc1cc(C#N)nc(N2CCN(S(=O)(=O)c3ccc(NC(=O)c4cc(NS(C)(=O)=O)cc(N5CC(CN)C5)c4)cc3)CC2)n1,64 µg/mL,0.25 µg/mL,92%,0.12%,> 100 µM,5%,9%,32 µg/mL,,,
CS(=O)(=O)Nc1ccccc1C(=O)Nc1ccc(S(=O)(=O)N2CCN(c3cc(Cl)cc(Cl)c3)CC2)cc1,64 µg/mL,,,,,,,,,,
CC(=O)N1CCc2cc(S(=O)(=O)N3CCN(c4cccc(C(F)(F)F)c4)CC3)ccc21,,,,,,,,,,,0.25 µg/mL
